Screens (PubChem)
Apaf1 inhib: inhibitors of human Apaf-1 apoptosome, primary screen, biochemical, DEVD-Rh110 fluorescence, uHTS | Apoptotic protease-activating factor 1 (Homo sapiens), O14727 | AID 489030, 2010 | 330,000 compounds, 0.71% hits | reconstituted apoptosome caspase-3 activity | inhibition, % at 20 µM; active = inhibition of at least 40% at 20 µM;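 note: plate controls were DMSO wells for no effect and DEVD-CHO caspase inhibitor wells for full effect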
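Medium: Hepes buffer, pH 7.5 / System: biochemical Apaf-1 apoptosome reconstitution / Measured by: Rh110 fluorescence, excitation 480 nm, emission 540 nm / Times: compound with Apaf-1, dATP, procaspase-3 30 min, then 50 min reaction, room temperature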
PP5 inh: PP5 phosphatase inhibitors, primary screen, biochemical, fluorescence. Serine/threonine-protein phosphatase 5 (Homo sapiens), P53041. purified PP5c, OMFP substrate fluorescence. inhibition, % at 6.7 µM. 320,000 compounds, 0.18% hits. AID 1987, 2009;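 active = inhibition above the campaign's mean inhibition across all tested compounds plus 3 SD, cut at about 9.5% in these data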;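 note: 0% = DMSO only and 100% = 100 µM cantharidin control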
GSTO1 inh: inhibitors of recombinant GSTO1, primary screen, counter-screen for RBBP9 inhibitor project, biochemical, fluorescence polarization; Glutathione S-transferase omega-1 (Homo sapiens), P78417; activity-based probe fluorescence polarization; inhibition, % at 5.96 µM; 300,000 compounds, 1.1% hits; AID 1974, 2009;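 active = inhibition above the campaign mean inhibition plus 3 SD, cut at about 35% in these data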;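 note: 0% = GSTO1-1 with DMSO and 100% = wells lacking GSTO1-1 enzyme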
TDP2 absorb: human TDP2 enzyme inhibitors, primary screen, biochemical, epi absorbance, recombinant enzyme; 370,000 compounds, 0.34% hits; inhibition, % at 12.8 µM; Tyrosyl-DNA phosphodiesterase 2 (Homo sapiens), O95551; T5PNP hydrolysis, p-nitrophenol absorbance 415 nm;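 active = inhibition above the mean of all tested compounds plus 3 SD, set per campaign, cut at about 25% in these data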;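 note: 0% = DMSO with enzyme and 100% = buffer with substrate but no TDP2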
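Read-out basis: percent inhibition. System: recombinant human TDP2. Buffer or medium: Mg2+-containing Tris-HCl buffer, pH 7.5. Repeats: single replicate. Timing: reaction 2 h, 37 °C. Benchmarks: high control without enzyme, low control DMSO plus TDP2. Probe or stimulus: 5 mM T5PNP. Doses: 12.8 µM only. Measured by: epi absorbance of p-nitrophenol freed from T5PNP by hydrolysis.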
PP1 inh: PP1-alpha phosphatase inhibitors, primary screen, counter-screen for PP5 inhibitor project, biochemical, fluorescence, OMFP substrate, single point | Serine/threonine-protein phosphatase PP1-alpha catalytic subunit (Homo sapiens), P62136 | purified PP1alpha | inhibition, % at 6.7 µM | 320,000 compounds, 0.9% hits | AID 2235, 2010;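 active = inhibition above the mean inhibition of all tested compounds plus 3 SD, computed separately for each screening campaign, cut at about 15% in these data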
TDP2 inh conf: human TDP2 enzyme inhibitors, retest, confirmation, biochemical, epi absorbance, recombinant enzyme | shares compounds with TDP2 absorb | absorbance read-out | inhibition, % at 12.8 µM | 1,100 compounds, 22% hits | AID 743263, 2014; in the data active = inhibition above about 25%;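 note: 0% = vehicle with enzyme and 100% = no enzyme buffer only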
Starred values were filed as active, the others as inactive; x = no result given. Compounds with a hit are over-represented: about 2.1% of the library has one in this group of screens.

SMILES	Apaf1 inhib	PP5 inh	GSTO1 inh	TDP2 absorb	PP1 inh	TDP2 inh conf
CC1(C)CC(=O)C2=C(C1)OC(N)=C(C#N)C2c1ccccc1 (centres undefined)	-1.8	0.5	2.9	68.1*	-1.6	2.9
CCCC1=[N+](CC(=O)c2ccc(Br)cc2)CCn2cccc21	-1.0	-2.6	1.9	30.1*	-1.7	5.2
CC(=O)OC12CCCN(C1)/C(=C/c1ccccc1)C2 (centres undefined)	x	x	x	12.1	x	x
COc1ccc(NC(=S)N2CCC(NC(=O)c3cccc(C)c3)CC2)cc1	2.9	1.7	8.6	29.3*	7.0	3.4
C=CCCC1CN(Cc2ccc(OC)cc2)S(=O)(=O)c2c(cccc2Sc2ccc(OC)c(OC)c2)O1 (centres undefined)	x	x	x	3.1	x	x
O=C(NC1CCCC1)C1CCN(C(=O)c2cc(Cl)ccc2Cl)CC1	-10.4	-0.3	10.2	26.1*	-3.2	6.3
CC(=O)N1c2ccc(S(=O)(=O)NCC3CCC(C(=O)N4CCC(C)CC4)CC3)cc2CC1C (centres undefined)	8.5	0.1	5.3	27.6*	-2.2	-1.6
COc1cc(OC)c(C2CC(=O)N3CN(C)CSC3=C2C#N)cc1OC (centres undefined)	13.7	-1.9	-1.2	1.1	-6.5	x
CCCC(=O)C1=C(O)C(C(=O)OC)C(C)(C)CC1=Nc1ccc(N)cc1 (centres undefined)	-1.6	1.8	6.0	5.4	-3.9	x
CCOc1ccccc1NC(=O)c1cc(S(=O)(=O)NCc2ccco2)ccc1F	19.1	4.4	35.3*	25.5*	-4.5	-10.0
CC(=O)c1cccc(NC(=O)N2CCc3ccccc3C2)c1	-0.2	3.0	1.9	4.4	-4.9	x
CCOc1ccc(S(=O)(=O)N2CCCCC2)cc1NC(=O)c1c(CC)noc1C	14.6	1.9	4.7	25.1*	-5.8	-7.9
Cc1ccc(-c2cc(-c3nnc(SCc4cccc5ccccc45)n3N)[nH]n2)cc1	x	x	x	1.1	x	x
CCN(C(=S)Nc1cccnc1)c1ccccc1	2.4	1.5	-7.3	-13.8	-4.8	x
O=S1(=O)c2ccc(Br)cc2OC[C@H](Cc2ccccc2)N1Cc1cn(CCC2OCCCO2)nn1	x	x	x	-10.3	x	x
Cc1nnc(N/N=C/c2ccco2)n1N	-17.0	0.2	38.3*	68.9*	-5.5	6.5
